Results from ChEMBL document CHEMBL1122125, “Synthesis and in vivo antitumor activity of potential 5-fluorouracil prodrugs” (1982).

Legend:
Assay type in all cases: functional
Mus musculus [1] = assay: Percent increase in life span against P-388 leukemia in mice was determined at a dose of 85 mg/kg; conditions: P388
Summary of the method: (§1)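 Male B6D2F1J mice, 5 per dose group, received 10⁶ P-388 cells ip on day 0. Dosing was ip qd × 4 on days 1-4 in sterile saline, or 10% Tween 80 for the butyl thioether. Median survival times of treated (T) and untreated control (C, 10-17 mice) groups were compared: %ILS = [(T/C) − 1]100. Weights taken on days 1 and 7.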

Mus musculus [2] = assay: Antitumor activity was determined for average 7-day weight change against P-388 leukemia in mice at a dose of 75 mg/kg
Summary of the method: (§2)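 Male B6D2F1J mice given 10⁶ P-388 cells ip on day 0, then treated ip once daily on days 1-4 (qd × 4), 5 mice per dose group. Compounds dosed in sterile saline, except one lipophilic thioether given in 10% Tween 80. Mice weighed on days 1 and 7; mean weight per mouse on day 1 and 7-day weight change reported in g and as percent.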

Mus musculus [3] = assay: Antitumor activity was determined for median survival of mice against P-388 leukemia in mice at a dose of 340 mg/kg
Summary of the method: (§3)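 Male B6D2F1J mice implanted ip with 10⁶ P-388 cells on day 0; test agents given ip on days 1–4 (qd × 4) in sterile saline, or in 10% Tween 80 for the lipophilic thioether. Groups of 5 treated mice, with 10–17 untreated controls per experiment. Mice weighed on days 1 and 7 to give the 7-day weight change in g and %. Survival recorded in days as median and range.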

Mus musculus [4] = assay: Antitumor activity was determined for 7-day average percent weight change against P-388 leukemia in mice at a dose of 680 mg/kg; summary of the method: as §2
Mus musculus [5] = assay: Antitumor activity was determined for median survival of mice against P-388 leukemia in mice at a dose of 300 mg/kg; summary of the method: as §3
Mus musculus [6] = assay: Antitumor activity was determined for average weight on day 1 against P-388 leukemia in mice at a dose of 300 mg/kg
Summary of the method: (§4)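 Male B6D2F1J mice, groups of 5, inoculated ip with 10⁶ P-388 cells on day 0. Drug given ip on days 1-4 (qd × 4) in sterile saline, or in 10% Tween 80 for the poorly water-soluble thioether. Average weight per mouse recorded on day 1, with reweighing on day 7 for percent weight change. Untreated control groups had 10-17 animals per experiment.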

Mus musculus [7] = assay: Antitumor activity was determined for average weight on day 1 against P-388 leukemia in mice at a dose of 170 mg/kg; summary of the method: as §4
Mus musculus [8] = assay: Antitumor activity was determined for average 7-day weight change against P-388 leukemia in mice at a dose of 300 mg/kg; summary of the method: as §2
Mus musculus [9] = assay: Antitumor activity was determined for average 7-day weight change against P-388 leukemia in mice at a dose of 170 mg/kg; summary of the method: as §2
Mus musculus [10] = assay: Percent increase in life span against P-388 leukemia in mice was determined at a dose of 340 mg/kg; conditions: P388; summary of the method: as §1
Mus musculus [11] = assay: Antitumor activity was determined for survival range of mice against P-388 leukemia in mice at a dose of 170 mg/kg; summary of the method: as §3
Mus musculus [12] = assay: Antitumor activity was determined for 7-day average percent weight change against P-388 leukemia in mice at a dose of 600 mg/kg; summary of the method: as §2
Mus musculus [13] = assay: Percent increase in life span against P-388 leukemia in mice was determined at a dose of 170 mg/kg; conditions: P388; summary of the method: as §1
Mus musculus [14] = assay: Antitumor activity was determined for average weight on day 1 against P-388 leukemia in mice at a dose of 85 mg/kg; summary of the method: as §4
Mus musculus [15] = assay: Antitumor activity was determined for survival range of mice against P-388 leukemia in mice at a dose of 300 mg/kg; summary of the method: as §3
Mus musculus [16] = assay: Antitumor activity was determined for average 7-day weight change against P-388 leukemia in mice at a dose of 680 mg/kg; summary of the method: as §2
Mus musculus [17] = assay: Antitumor activity was determined for average 7-day weight change against P-388 leukemia in mice at a dose of 600 mg/kg; summary of the method: as §2
Mus musculus [18] = assay: Antitumor activity was determined for survival range of mice against P-388 leukemia in mice at a dose of 680 mg/kg; summary of the method: as §3
L1210 = assay: Evaluated for cytotoxicity against L1210 mouse leukemia cells; conditions: read-out: ID50 (the source's name)
Summary of the method: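 L1210 murine leukemia cells in Eagle's minimal essential medium with 15% fetal calf serum, streptomycin (100 μg/mL), penicillin (100 units/mL) and 0.05 mM 2-mercaptoethanol. Cells counted by Coulter counter after 48 h exposure. ID50 is the 50% growth-inhibitory dose. Triplicate assays, standard deviation ±10%.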

Mus musculus [19] = assay: Antitumor activity was determined for median survival of mice against P-388 leukemia in mice at a dose of 75 mg/kg; summary of the method: as §3
Mus musculus [20] = assay: Antitumor activity was determined for average 7-day weight change against P-388 leukemia in mice at a dose of 340 mg/kg; summary of the method: as §2
Mus musculus [21] = assay: Percent increase in life span against P-388 leukemia in mice was determined at a dose of 300 mg/kg; conditions: P388; summary of the method: as §1
Mus musculus [22] = assay: Percent increase in life span against P-388 leukemia in mice was determined at a dose of 600 mg/kg; conditions: P388; summary of the method: as §1
Mus musculus [23] = assay: Antitumor activity was determined for average weight on day 1 against P-388 leukemia in mice at a dose of 340 mg/kg; summary of the method: as §4
Mus musculus [24] = assay: Antitumor activity was determined for average weight on day 1 against P-388 leukemia in mice at a dose 75 of mg/kg; summary of the method: as §2
Mus musculus [25] = assay: Antitumor activity was determined for median survival of mice against P-388 leukemia in mice at a dose of 680 mg/kg; summary of the method: as §3
Mus musculus [26] = assay: Antitumor activity was determined for 7-day average percent weight change against P-388 leukemia in mice at a dose of 300 mg/kg; summary of the method: as §2
Mus musculus [27] = assay: Antitumor activity was determined for average 7-day weight change against P-388 leukemia in mice at a dose of 85 mg/kg; summary of the method: as §2
Mus musculus [28] = assay: Percent increase in life span against P-388 leukemia in mice was determined at a dose of 680 mg/kg; conditions: P388; summary of the method: as §1
Mus musculus [29] = assay: Antitumor activity was determined for 7-day average percent weight change against P-388 leukemia in mice at a dose of 340 mg/kg; summary of the method: as §2
Mus musculus [30] = assay: Antitumor activity was determined for 7-day average percent weight change against P-388 leukemia in mice at a dose of 85 mg/kg; summary of the method: as §2
Mus musculus [31] = assay: Antitumor activity was determined for average weight on day 1 against P-388 leukemia in mice at a dose 150 of mg/kg; summary of the method: as §2
Mus musculus [32] = assay: Antitumor activity was determined for survival range of mice against P-388 leukemia in mice at a dose of 75 mg/kg
Summary of the method: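 Male B6D2F1J mice, 5 per dose group, implanted ip with 10⁶ P-388 leukemia cells on day 0. Drug given ip daily on days 1-4 (qd × 4) in sterile saline, or in 10% Tween 80 for the butyl thioether. Survival range recorded in days. Untreated control groups had 10-17 animals per experiment. Mice weighed on days 1 and 7.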

Mus musculus [33] = assay: Antitumor activity was determined for median survival of mice against P-388 leukemia in mice at a dose of 150 mg/kg; summary of the method: as §3
Mus musculus [34] = assay: Percent increase in life span against P-388 leukemia in mice was determined at a dose of 75 mg/kg; conditions: P388; summary of the method: as §1
Mus musculus [35] = assay: Antitumor activity was determined for average 7-day weight change against P-388 leukemia in mice at a dose of 150 mg/kg; summary of the method: as §2

SMILES: CC[C@H]1OC(n2cc(F)c(=O)[nH]c2=O)[C@H](O)[C@@H]1O (stereo partly specified)
- ILS at 85 mg/kg (Mus musculus [1]): 18%
- Average weight (Mus musculus [2]): 2 g mouse-1
- Survival median (Mus musculus [3]): 16
- Weight change (Mus musculus [4]): -5%
- Survival median (Mus musculus [5]): 17
- Average weight (Mus musculus [6]): 23.2 g mouse-1
- Average weight (Mus musculus [7]): 26.4 g mouse-1
- Average weight (Mus musculus [8]): 0.6 g mouse-1
- Average weight (Mus musculus [9]): 1.6 g mouse-1
- ILS at 340 mg/kg (Mus musculus [10]): 45%
- Survival range (Mus musculus [11]): 13
- Weight change (Mus musculus [12]): -10%
- ILS at 170 mg/kg (Mus musculus [13]): 27%
- Average weight (Mus musculus [14]): 26.2 g mouse-1
- Survival range (Mus musculus [15]): 17
- Average weight (Mus musculus [16]): -1.4 g mouse-1
- Average weight (Mus musculus [17]): -2.4 g mouse-1
- Survival range (Mus musculus [18]): 16
- IC50 (L1210): 19 µM
- Survival median (Mus musculus [19]): 15
- Average weight (Mus musculus [20]): 1.4 g mouse-1
- ILS at 300 mg/kg (Mus musculus [21]): 54%
- ILS at 600 mg/kg (Mus musculus [22]): 63%
- Average weight (Mus musculus [23]): 27.8 g mouse-1
- Average weight (Mus musculus [24]): 21.8 g mouse-1
- Survival median (Mus musculus [25]): 17
- Weight change (Mus musculus [26]): 3%
- Average weight (Mus musculus [27]): 1.2 g mouse-1
- ILS at 680 mg/kg (Mus musculus [28]): 54%
- Weight change (Mus musculus [29]): 5%
- Weight change (Mus musculus [30]): 5%
- Average weight (Mus musculus [31]): 25.8 g mouse-1
- Survival range (Mus musculus [32]): 14
- Survival median (Mus musculus [33]): 17
- ILS at 75 mg/kg (Mus musculus [34]): 36%
- Average weight (Mus musculus [35]): 1.8 g mouse-1
